# Results reported in ChEMBL document CHEMBL1122008, “Lipophilic 5'-(alkyl phosphate) esters of 1-beta-D-arabinofuranosylcytosine and its N4-acyl and 2,2'-anhydro-3'-O-acyl derivatives as potential prodrugs” (1982).
# Tests used:
# Format in all cases: functional
# Mus musculus [1] = experiment: Antitumor activity against L1210 leukemia in mice (Average 7-day weight change (%)) at the dose of 250 mg/kg
# Procedure, shortened: (§1)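 Male B6D2F1J mice, groups of five to nine, inoculated ip with 10^5 L1210 cells on day 0. Drug treatment started day 1 on qd×5 or q4d(2,6) schedule. Vehicles: ara-C in sterile water; the n-butyl phosphate ester in 0.05 M pH 7.4 potassium phosphate buffer; others as suspensions in 0.4% Tween 80/0.5% low-density CMC/0.9% benzyl alcohol/0.9% saline. Mice weighed days 1 and 7; 7-day weight change given as g/mouse and %.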
# Mus musculus [2] = experiment: Antitumor activity against L1210/ara-C leukemia in mice (Percent increase in life span.) at the dose of 250 mg/kg
# Procedure, shortened: (§2)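 Same protocol as the L1210 assay, but with 10^5 kinase-deficient L1210/ara-C cells inoculated ip into male B6D2F1J mice (groups of 5–9) on day 0. Treatment begins day 1, qd×5 or q4d(2,6). %ILS = (T/C − 1)×100 using median survival times of treated and control groups. Body weight recorded days 1 and 7.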
# Mus musculus [3] = experiment: Antitumor activity against L1210 leukemia in mice (Average 7-day weight change (%)) at the dose of 100 mg/kg; procedure, shortened: as §1
# Mus musculus [4] = experiment: Antitumor activity against L1210 leukemia in mice (Percent increase in life span.) at the dose of 500 mg/kg
# Procedure, shortened: (§3)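 Male B6D2F1J mice, groups of 5–9, inoculated ip with 10^5 L1210 cells on day 0. Dosing starts day 1 on a qd×5 or q4d(2,6) schedule. Vehicles are sterile water, pH 7.4 0.05 M potassium phosphate buffer, or 0.4% Tween 80/0.5% CMC/0.9% benzyl alcohol/0.9% saline. %ILS = (T/C − 1)×100 from median survival. Weights taken days 1 and 7.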
# Mus musculus [5] = experiment: Antitumor activity against L1210 leukemia in mice (Average 7-day weight change) at the dose of 200 mg/kg; procedure, shortened: as §1
# Mus musculus [6] = experiment: Antitumor activity against L1210 leukemia in mice (Percent increase in life span.) at the dose of 250 mg/kg; procedure, shortened: as §3
# Mus musculus [7] = experiment: Antitumor activity against L1210 leukemia in mice (Average 7-day weight change) at the dose of 500 mg/kg; procedure, shortened: as §1
# Mus musculus [8] = experiment: Antitumor activity against L1210/ara-C leukemia in mice (Percent increase in life span.) at the dose of 50 mg/kg; procedure, shortened: as §2
# Mus musculus [9] = experiment: Antitumor activity against L1210/ara-C leukemia in mice (Average 7-day weight change) at the dose of 1000 mg/kg
# Procedure, shortened: (§4)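 Male B6D2F1J mice (5–9 per group) were given 10^5 L1210/ara-C cells i.p. on day 0, with treatment from day 1 on qd×5 or q4d(2,6). Vehicles were sterile water, pH 7.4 0.05 M phosphate buffer, or a Tween 80/CMC/benzyl alcohol saline suspension. Weights were taken on days 1 and 7; change is expressed in g/mouse and as a percentage.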
# Mus musculus [10] = experiment: Antitumor activity against L1210/ara-C leukemia in mice (Average 7-day weight change (%)) at the dose of 100 mg/kg; procedure, shortened: as §4
# Mus musculus [11] = experiment: Antitumor activity against L1210/ara-C leukemia in mice (Percent increase in life span.) at the dose of 1000 mg/kg; procedure, shortened: as §2
# Mus musculus [12] = experiment: Antitumor activity against L1210 leukemia in mice (Average weight per mouse on day 1.) at the dose of 500 mg/kg
# Procedure, shortened: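 Male B6D2F1J mice (5–9 per group) received 10^5 L1210 cells i.p. on day 0 and drug from day 1, given qd×5 or q4d(2,6). Vehicles were sterile water, 0.05 M potassium phosphate pH 7.4, or 0.4% Tween 80/0.5% CMC/0.9% benzyl alcohol/0.9% saline. Read-out is average body weight per mouse (g) on day 1.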
# Mus musculus [13] = experiment: Antitumor activity against L1210/ara-C leukemia in mice (Average weight per mouse on day 1.) at the dose of 250 mg/kg
# Procedure, shortened: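 Male B6D2F1J mice, groups of 5–9, inoculated ip with 10^5 L1210/ara-C cells on day 0. Dosing began day 1 on a qd×5 or q4d(2,6) schedule. Ara-C was given in sterile water, the n-butyl phosphate ester in 0.05 M pH 7.4 potassium phosphate buffer, and others as suspensions in 0.4% Tween 80/0.5% CMC/0.9% benzyl alcohol/0.9% saline. Mice were weighed on days 1 and 7; 7-day change given in g and %.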
compound,measurement,setting,value
Nc1ccn([C@@H]2O[C@H](CO)[C@@H](O)[C@@H]2O)c(=O)n1 [CYTARABINE],Weight change,Mus musculus [1],7%
same,ILS at 250 mg/kg,Mus musculus [2],12%
same,Weight change,Mus musculus [3],-5%
same,ILS at 500 mg/kg,Mus musculus [4],62%
same,Weight change,Mus musculus [5],-1.6 g mouse-1
same,ILS at 250 mg/kg,Mus musculus [6],62%
same,Weight change,Mus musculus [7],0.4 g mouse-1
same,ILS at 50 mg/kg,Mus musculus [8],0%
same,Weight change,Mus musculus [9],2.4 g mouse-1
same,Weight change,Mus musculus [10],-4%
same,ILS at 1000 mg/kg,Mus musculus [11],0%
same,Average weight,Mus musculus [12],22.6 g mouse-1
same,Average weight,Mus musculus [13],19.4 g mouse-1
